Test results published in ChEMBL document CHEMBL4396965.

System: H1N1 subtype
Test: (§1) Antiviral activity against Influenza A virus (H1N1) harboring PR8-GLuc infected in human A549 cells assessed as reduction in virus-induced cytopathic effect treated post viral infection for 1 hr by luciferase reporter gene assay
Type: functional, cell-based
Settings: not given
How it was run: (§2)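 A549 cells seeded 40,000/well, incubated overnight 37 °C 5% CO2, then infected with PR8-GLuc (H1N1) at 0.1 MOI for 1 h; unbound virus removed by two acidic (PBS pH 2.2) and three neutral (PBS pH 7.4) washes. Initial screen at one concentration below maximum non-toxic concentration; those reaching 50% inhibition retested in dose response for EC50 and EC90.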
For `O=C(O)[C@H]1C2CCC(CC2)[C@@H]1Nc1nc(-c2c[nH]c3ncc(F)cc23)ncc1F` [PIMODIVIR], the EC90 was 27 nM.

System: not listed separately
Test: as §1
Type: functional, cell-based, H1N1 subtype
Settings: A549, 1 h
How it was run: as §2
For `O=C(O)[C@H]1C2C=CC(C2)[C@@H]1Nc1nc(-c2c[nH]c3ncc(F)cc23)ncc1F` (stereo partly drawn), the EC50 was 50 nM.
In the case of `O=C(O)[C@H]1C2C=CC(CC2)[C@@H]1Nc1nc(-c2c[nH]c3ncc(F)cc23)nc2ccsc12` (stereo partly drawn), the EC50 is reported as 17 nM.
Work on `Cc1csc2c(N[C@H]3C4C=CC(CC4)[C@@H]3C(=O)O)nc(-c3c[nH]c4ncc(F)cc34)nc12` (stereo partly drawn) yielded an EC50 of 29 nM.
In the case of `O=C(O)[C@H]1C2C=CC(CC2)[C@@H]1Nc1nc2cnc(-c3c[nH]c4ncc(F)cc34)nc2s1` (stereo partly drawn), the EC50 is reported as > 100000 nM.
In the case of `O=C(O)[C@H]1C2C=CC(CC2)[C@@H]1Nc1nc(-c2n[nH]c3ncc(F)cc23)ncc1F` (stereo partly drawn), the EC50 is reported as 16 nM.
Work on `O=C(O)[C@H]1C2C=CC(CC2)[C@@H]1Nc1nc(-c2c[nH]c3ncc(F)cc23)nc2sccc12` (stereo partly drawn) yielded an EC50 of 6.5 nM.
For `O=C(O)[C@H]1C2C=CC(CC2)[C@@H]1Nc1nc(-c2n[nH]c3ncc(F)cc23)nc2sccc12` (stereo partly drawn), the EC50 was 12 nM.
`O=C(O)[C@H]1C2CCC(C3CC32)[C@@H]1Nc1nc(-c2c[nH]c3ncc(F)cc23)ncc1F` (stereo partly drawn) gave an EC50 of 50 nM.
`O=C(O)[C@H]1C2CCC(CC2)[C@@H]1Nc1nc(-c2c[nH]c3ncc(F)cc23)ncc1F` [PIMODIVIR] gave an EC50 of 4 nM.
In the case of `O=C(O)[C@H]1C2C=CC(CC2)[C@@H]1Nc1nc(-c2c[nH]c3ncc(F)cc23)ncc1F` (stereo partly drawn), the EC50 is reported as 7 nM.
`Cn1cnc2c(N[C@H]3C4C=CC(CC4)[C@@H]3C(=O)O)nc(-c3c[nH]c4ncc(F)cc34)nc21` (stereo partly drawn) gave an EC50 of 400 nM.
Work on `O=C(O)C12CC3CC(CC(Nc4nc(-c5c[nH]c6ncc(F)cc56)ncc4F)(C3)C1)C2` yielded an EC50 of 950 nM.
Work on `O=C(O)[C@H]1C2C=CC(CC2)[C@@H]1Nc1cc2nncn2c(-c2c[nH]c3ncc(F)cc23)n1` (stereo partly drawn) yielded an EC50 of 680 nM.
For `Cn1cnc2nc(-c3c[nH]c4ncc(F)cc34)nc(N[C@H]3C4C=CC(CC4)[C@@H]3C(=O)O)c21` (stereo partly drawn), the EC50 was > 10000 nM.
Compound `O=C(O)[C@H]1C2C=CC(CC2)[C@@H]1Nc1nc(-c2n[nH]c3ncc(F)cc23)nc2ccsc12` (stereo partly drawn) has an EC50 of 42 nM.
`Cc1cc2nc(-c3c[nH]c4ncc(F)cc34)nc(N[C@H]3C4C=CC(CC4)[C@@H]3C(=O)O)c2s1` (stereo partly drawn) showed an EC50 of 27 nM.
With `O=C(O)[C@H]1C2C=CC(CC2)[C@@H]1c1nnc2c(F)cnc(-c3c[nH]c4ncc(F)cc34)n12` (stereo partly drawn) the EC50 was > 40000 nM.
